# ChEMBL document CHEMBL2169813, “Cell death triggered by synthetic flavonoids in human leukemia cells is amplified by the inhibition of extracellular signal-regulated kinase signaling” (Eur J Med Chem, 2012)
# Activity calls are given as the source filed them. The rule behind the calls is not given here.
# Assays:
# [1] = test system: HL-60; assay: Induction of apoptosis in human HL60 cells assessed as hypodiploid cells level incubated for 24 hrs in presence of 2 uM p38MAPK inhibitor SB203580 by flow cytometry; assay type: functional, cell-based
# Outline: (§1)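 HL-60 cells preincubated 1 h with PD98059 (10 µM), SP600125 (10 µM) or SB203580 (2 µM), then treated with compound. Hypodiploid (apoptotic) cells quantified by flow cytometry of propidium iodide-stained nuclei. Three independent experiments, each in triplicate.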
# [2] = test system: HL-60; assay: Induction of apoptosis in human HL60 cells assessed as hypodiploid cells level incubated for 24 hrs in presence of 10 uM JNK/SAPK inhibitor SP600125 by flow cytometry; assay type: functional, cell-based; outline: as §1
# [3] = molecular target: T1, Mitogen-activated protein kinase; ERK1/ERK2 (Homo sapiens) (UniProt P27361+P28482); assay: Induction of ERK1/2 phosphorylation in human HL60 cells after 30 mins in presence of 10 uM MEK1/2 inhibitor PD98059 by Western blotting; assay type: cell-based; conditions: HL-60
# T1 sequence (P27361 whole entry, looked up): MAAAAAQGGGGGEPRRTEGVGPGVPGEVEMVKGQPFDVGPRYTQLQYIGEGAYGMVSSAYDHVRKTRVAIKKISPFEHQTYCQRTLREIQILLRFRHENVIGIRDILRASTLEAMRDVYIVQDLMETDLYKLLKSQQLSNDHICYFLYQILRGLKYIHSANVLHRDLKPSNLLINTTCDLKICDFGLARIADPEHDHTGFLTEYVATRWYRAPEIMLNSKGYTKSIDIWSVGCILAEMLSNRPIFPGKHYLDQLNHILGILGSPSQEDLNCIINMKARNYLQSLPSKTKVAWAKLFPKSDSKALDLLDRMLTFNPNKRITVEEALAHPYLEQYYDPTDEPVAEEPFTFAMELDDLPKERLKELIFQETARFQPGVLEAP
# T1 sequence (P28482 whole entry, looked up): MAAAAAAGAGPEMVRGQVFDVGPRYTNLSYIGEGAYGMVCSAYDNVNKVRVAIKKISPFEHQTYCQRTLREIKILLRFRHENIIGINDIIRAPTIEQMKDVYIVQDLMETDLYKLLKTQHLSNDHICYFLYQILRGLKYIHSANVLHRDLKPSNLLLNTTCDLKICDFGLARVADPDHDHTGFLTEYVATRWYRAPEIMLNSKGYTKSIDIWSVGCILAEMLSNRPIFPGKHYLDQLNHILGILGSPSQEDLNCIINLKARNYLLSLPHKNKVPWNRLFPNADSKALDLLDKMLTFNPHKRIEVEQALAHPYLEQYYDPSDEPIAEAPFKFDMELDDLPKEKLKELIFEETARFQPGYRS
# Outline: (§2)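 HL-60 cells (1 × 10⁶/mL) treated with compound (10–30 µM) for various times. Where used, PD98059 (10 µM) was added 1 h beforehand. Lysates run on 10% SDS-PAGE and immunoblotted for phosphorylated ERK 1/2, JNK/SAPK or p38MAPK. Blots stripped and reprobed for the total kinase as loading control.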
# [4] = test system: HL-60; assay: Increase in apoptosis in human HL60 cells assessed as hypodiploid cells level incubated for 24 hrs in presence of 10 uM MEK1/2 inhibitor PD98059 by flow cytometry (reference value: 16%); assay type: functional; outline: as §1
# [5] = molecular target: T2, c-Jun N-terminal kinase, JNK (Homo sapiens) (UniProt P45983+P53779+P45984); assay: Induction of JNK/SAPK phosphorylation in human HL60 cells after 6 hrs by Western blotting; assay type: cell-based; conditions: HL-60; outline: as §2
# [6] = molecular target: T1, Mitogen-activated protein kinase; ERK1/ERK2 (Homo sapiens); assay: Induction of ERK1/2 phosphorylation in human HL60 cells after 6 hrs by Western blotting; assay type: cell-based; conditions: HL-60; outline: as §2
# [7] = molecular target: T3, MAP kinase p38 (Homo sapiens) (UniProt O15264+Q15759+Q16539+P53778); assay: Induction of p38MAPK phosphorylation in human HL60 cells after 2 hrs by Western blotting; assay type: cell-based; conditions: HL-60; outline: as §2
# [8] = molecular target: T3, MAP kinase p38 (Homo sapiens); assay: Induction of p38MAPK phosphorylation in human HL60 cells after 30 mins by Western blotting; assay type: cell-based; conditions: HL-60; outline: as §2
# [9] = molecular target: T2, c-Jun N-terminal kinase, JNK (Homo sapiens); assay: Induction of JNK/SAPK phosphorylation in human HL60 cells after 30 mins by Western blotting; assay type: cell-based; conditions: HL-60; outline: as §2
# [10] = test system: HL-60; assay: Induction of apoptosis in human HL60 cells assessed as hypodiploid cells level at 30 uM incubated for 24 hrs in presence of caspase-9 inhibitor z-LEHD-fmk by flow cytometry; assay type: functional, cell-based
# Outline: (§3)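 HL-60 cells given 30 µM compound for 24 h, alone or with z-VAD-fmk (100 µM), z-DEVD-fmk, z-IETD-fmk or z-LEHD-fmk (each 50 µM). Propidium iodide staining, hypodiploid cells quantified by flow cytometry. Three independent experiments, each in triplicate.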
# [11] = test system: HL-60; assay: Induction of apoptosis in human HL60 cells assessed as hypodiploid cells level at 30 uM incubated for 24 hrs in presence of caspase-8 inhibitor z-IETD-fmk by flow cytometry; assay type: functional, cell-based; outline: as §3
# [12] = test system: HL-60; assay: Induction of apoptosis in human HL60 cells assessed as hypodiploid cells level at 30 uM incubated for 24 hrs in presence of caspase-3 and -7 inhibitor z-DEVD-fmk by flow cytometry; assay type: functional, cell-based; outline: as §3
# [13] = test system: HL-60; assay: Induction of apoptosis in human HL60 cells assessed as hypodiploid cells level at 30 uM incubated for 24 hrs in presence of caspase inhibitor z-VAD-fmk by flow cytometry; assay type: functional, cell-based; outline: as §3
# [14] = test system: HL-60; assay: Induction of procaspase-7 processing in human HL60 cells at 30 uM incubated for 24 hrs by immunoblotting method; assay type: functional, cell-based
# Outline: (§4)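 HL-60 cells (1 × 10⁶/mL) exposed to compound, harvested at 24 h. Lysed in Tris-HCl pH 7.4/Triton X-100 buffer with phosphatase and protease inhibitors, 15 min at 4 °C. Equal protein run on SDS-PAGE (7.5% PARP, 12.5% caspases) and immunoblotted on PVDF. β-Actin used as loading control.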
# [15] = test system: HL-60; assay: Induction of procaspase-3 processing in human HL60 cells at 30 uM incubated for 24 hrs by immunoblotting method; assay type: functional, cell-based; outline: as §4
# [16] = test system: HL-60; assay: Induction of procaspase-6 processing in human HL60 cells at 30 uM incubated for 24 hrs by immunoblotting method; assay type: functional, cell-based; outline: as §4
# [17] = test system: HL-60; assay: Induction of Bid protein cleavage in human HL60 cells at 30 uM incubated for 24 hrs by Western blotting method; assay type: functional, cell-based; outline: as §4
# [18] = test system: HL-60; assay: Induction of procaspase-9 cleavage in human HL60 cells at 30 uM incubated for 24 hrs by immunoblotting method; assay type: functional, cell-based; outline: as §4
# [19] = test system: HL-60; assay: Induction of procaspase-8 hydrolysis in human HL60 cells at 30 uM incubated for 24 hrs by immunoblotting method; assay type: functional, cell-based; outline: as §4
# [20] = test system: HL-60; assay: Induction of cytochrome-c release in human HL60 cells at 30 uM incubated for 24 hrs by immunoblotting method; assay type: functional, cell-based
# Outline: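 HL-60 cells treated 24 h with 30 µM compound. Cytosolic extracts immunoblotted for cytochrome c released from mitochondria. β-Actin used as loading control.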
# [21] = test system: HL-60; assay: Induction of caspase activation in human HL60 cells assessed as increase in PARP cleavage at 30 uM incubated for 24 hrs by immunoblotting method; assay type: functional, cell-based; outline: as §4
# [22] = test system: HL-60; assay: Induction of p21'Cip1 protein expression in human HL60 cells at 30 uM incubated for 24 hrs by Western blotting method; assay type: functional, cell-based; outline: as §4
# [23] = test system: HL-60; assay: Induction of cyclin D1 protein expression in human HL60 cells at 30 uM incubated for 24 hrs by Western blotting method; assay type: functional, cell-based; outline: as §4
# [24] = test system: HL-60; assay: Cell cycle arrest in human HL60 cells assessed as accumulation at S phase at 30 uM incubated for 24 hrs by flow cytometry (reference value: 16.7 +/- 0.5%); assay type: functional
# [25] = test system: HL-60; assay: Cell cycle arrest in human HL60 cells assessed as accumulation at G2/M phase at 30 uM incubated for 24 hrs by flow cytometry (reference value: 33.2 +/- 2.1%); assay type: functional
# [26] = test system: HL-60; assay: Cell cycle arrest in human HL60 cells assessed as accumulation at G1 phase at 30 uM incubated for 24 hrs by flow cytometry (reference value: 48 +/- 1.6%); assay type: functional
# [27] = test system: HL-60; assay: Cell cycle arrest in human HL60 cells assessed as accumulation at G2/M phase at 10 uM incubated for 24 hrs by flow cytometry (reference value: 33.2 +/- 2.1%); assay type: functional
# [28] = test system: HL-60; assay: Cell cycle arrest in human HL60 cells assessed as accumulation at G1 phase at 10 uM incubated for 24 hrs by flow cytometry (reference value: 48 +/- 1.6%); assay type: functional
# [29] = test system: HL-60; assay: Cell cycle arrest in human HL60 cells assessed as accumulation at S phase at 10 uM incubated for 24 hrs by flow cytometry (reference value: 16.7 +/- 0.5%); assay type: functional
# [30] = test system: HL-60; assay: Cell cycle arrest in human HL60 cells assessed as accumulation at subG1 phase at 10 uM incubated for 24 hrs by flow cytometry (reference value: 2.3 +/- 0.5%); assay type: functional
# [31] = test system: HL-60; assay: Induction of DNA fragmentation in human HL60 cells at 30 uM incubated for 24 hrs by agarose gel electrophoresis; assay type: functional, cell-based
# Outline: (§5)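 HL-60 cells treated with the indicated concentrations. Genomic DNA extracted, run on agarose gel and visualised under UV after ethidium bromide staining, looking for internucleosomal fragmentation.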
# [32] = test system: HL-60; assay: Induction of DNA fragmentation in human HL60 cells at 10 uM incubated for 24 hrs by agarose gel electrophoresis; assay type: functional, cell-based; outline: as §5
# [33] = test system: HL-60; assay: Induction of apoptosis in human HL60 cells assessed as incidence of condensed and fragmented chromatin at 30 uM incubated for 24 hrs by fluorescent microscopy; assay type: functional, cell-based
# [34] = test system: HL-60; assay: Cytotoxicity against human HL60 cells up to 30 uM after 72 hrs by MTT assay; assay type: functional, cell-based
# [35] = test system: PBMC; assay: Cytotoxicity against human proliferating PBMCs up to 30 uM; assay type: cell-based
# Outline: (§6)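 HL-60 cells, quiescent (fresh) PBMC and phytohemagglutinin-activated healthy human PBMC cultured 48 h over a concentration range of compound. Proliferation measured. Means ± SE of two independent experiments, each in triplicate.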
# [36] = test system: PBMC; assay: Cytotoxicity against human fresh PBMCs up to 30 uM; assay type: cell-based; outline: as §6
# [37] = test system: HL-60; assay: Cytotoxicity against human HL60 cells after 72 hrs by MTT assay; assay type: functional, cell-based; conditions: HL-60, 72 h
# Outline: (§7)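 MTT colorimetric assay on HL-60 and HL-60/MX1 cells (RPMI 1640, 10% heat-inactivated FBS), 72 h exposure, absorbance 570 nm. IC50 obtained graphically by curve fitting. Means ± S.E. of three independent experiments, each in triplicate.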
# [38] = molecular target: T1, Mitogen-activated protein kinase; ERK1/ERK2 (Homo sapiens); assay: Induction of ERK1/2 phosphorylation in human HL60 cells after 30 mins by Western blotting; assay type: cell-based; conditions: HL-60; outline: as §2
# [39] = test system: HL-60; assay: Cell cycle arrest in human HL60 cells assessed as accumulation at subG1 phase at 30 uM incubated for 24 hrs by flow cytometry (reference value: 2.3 +/- 0.5%); assay type: functional
# [40] = Cytotoxicity against human HL60/MX1 cells after 72 hrs by MTT assay; assay type: functional, cell-based; conditions: HL60/MX1, 72 h; outline: as §7
# [41] = test system: HL-60; assay: Cytotoxicity against human HL60 cells at 100 uM after 72 hrs by MTT assay
# [42] = test system: HL-60; assay: Induction of apoptosis in human HL60 cells assessed as changes in nuclear morphology at 30 uM incubated for 24 hrs by fluorescence microscopy (reference value: 4.9 +/- 1.0%)
smiles,measurement,setting,value
COC(=O)c1c(C)c(C)cc2c(=O)cc(-c3ccccc3Cl)oc12,Activity,[1],Active
same,Activity,[2],Active
same,Activity,[3],inactive
same,Activity,[4],32%
same,Activity,[5],Active
same,Activity,[6],Active
same,Activity,[7],inactive
same,Activity,[8],Active
same,Activity,[9],Active
same,Activity,[10],inactive
same,Activity,[11],inactive
same,Activity,[12],inactive
same,Activity,[13],inactive
same,Activity,[14],Active
same,Activity,[15],Active
same,Activity,[16],Active
same,Activity,[17],Active
same,Activity,[18],Active
same,Activity,[19],Active
same,Activity,[20],Active
same,Activity,[21],Active
same,Activity,[22],Active
same,Activity,[23],Active
same,Activity,[24],7.8%
same,Activity,[25],13.5%
same,Activity,[26],47.2%
same,Activity,[27],22.9%
same,Activity,[28],54.9%
same,Activity,[29],16.7%
same,Activity,[30],6.3%
same,Activity,[31],Active
same,Activity,[32],Active
same,Activity,[33],Active
same,Activity,[34],Active
same,Activity,[35],Non-toxic
same,Activity,[36],Non-toxic
same,IC50,[37],9.3 µM
same,Activity,[38],Active
same,Activity,[39],28.1%
same,IC50,[40],70.7 µM
same,Activity,[41],Active
same,Activity,[42],30.6%
